According to ChEMBL document CHEMBL1126160, “Synthesis and structure-activity relationships of 7-diazabicycloalkylquinolones, including danofloxacin, a new quinolone antibacterial agent for veterinary medicine” (J Med Chem, 1992):
Converted amounts (≈) assume the structure as drawn.

Tests used:
Type in all cases: functional
[1] = system: Actinobacillus pleuropneumoniae; test: In vitro antibacterial activity against anaerobically grown Actinobacillus pleuropneumoniae ([…])
In short: (§1)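 Agar dilution MICs. Anaerobic strains were tested on tryptose agar with 5% bovine blood and incubated 48 h at 39 °C in an anaerobe chamber under N2/CO2/H2 (80:10:10).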

[2] = system: Trueperella pyogenes; test: In vitro antibacterial activity against anaerobically grown Actinomyces pyogenes (14D002); in short: as §1
[3] = system: Phocaeicola vulgatus; test: In vitro antibacterial activity against anaerobically grown Bacteroides vulgatus (78D029); in short: as §1
[4] = system: Bordetella bronchiseptica; test: In vitro antibacterial activity against aerobically grown Bordetella bronchiseptica (73A009)
In short: (§2)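 Agar dilution MICs. Aerobic strains were tested on brain heart infusion agar and incubated aerobically at 37 °C for 18–20 h.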

[5] = system: Escherichia coli; test: In vitro antibacterial activity against aerobically grown Escherichia coli (51A538); in short: as §2
[6] = system: Escherichia coli; test: Escherichia coli DNA cleavage endpoint value which is the minimum amount required (in micro g/mL) to induce detectable cleavage of supercoiled pBR322 substrate to linear form (gyrase); settings: read-out: MIC
In short: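 DNA gyrase A and B subunits were purified from E. coli overproducers. About 2 units of holoenzyme were incubated with pBR322 in Tris-HCl pH 7.5 containing MgCl2, spermidine, DTT, 0.2 mM ATP, BSA and tRNA. Drug was added as 2-fold serial dilutions, and reactions ran for 60 min at 25 °C. Reactions were stopped with SDS and proteinase K, then run on agarose and stained with ethidium. The endpoint was the lowest concentration giving detectable linear DNA.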

[7] = In vitro antibacterial activity against Aerobically grown Pasteurella haemolytica (59B018); settings: Mannheimia haemolytica; in short: as §2
[8] = system: Pasteurella multocida; test: In vitro antibacterial activity against aerobically grown Pasteurella multocida (59A006); in short: as §2
[9] = system: Salmonella enterica; test: In vitro antibacterial activity against aerobically grown Salmonella choleraesuis (58B015)
[10] = system: Staphylococcus aureus; test: In vitro antibacterial activity against aerobically grown Staphylococcus aureus (54B004); in short: as §2
[11] = In vitro evaluation for antibacterial activity against anaerobically grown Treponema hyodysenteriae (94A007); settings: Brachyspira hyodysenteriae
[12] = system: Clostridium perfringens; test: microbe, parasite or virus in culture

SMILES	MIC [1] [µg/mL]	MIC [2] [µg/mL]	MIC [3] [µg/mL]	MIC [4] [µg/mL]	MIC [5] [µg/mL]	minimum concentration inducing gyrase-mediated DNA cleavage [6] [µg/mL]	MIC [7] [µg/mL]	MIC [8] [µg/mL]	MIC [9] [µg/mL]	MIC [10] [µg/mL]	MIC [11] [µg/mL]	MIC [12] [µg/mL]
CN1[C@@H]2CCC[C@H]1CN(c1cc3c(cc1F)c(=O)c(C(=O)O)cn3C1CC1)C2.Cl	0.1	3.13	1.56	1.56	0.39	1.56	0.2	0.05	0.39	0.2	> 3.13	0.39
CN1[C@@H]2CC[C@H]1CN(c1cc3c(cc1F)c(=O)c(C(=O)O)cn3CCF)C2.Cl.O	0.1		6.25	3.13	0.2	3.12	0.2	0.2	0.39	0.2	3.13	0.39
CN1[C@@H]2CC[C@H]1CN(c1cc3c(cc1F)c(=O)c(C(=O)O)cn3-c1ccc(F)cc1)C2.Cl.O	0.78	> 3.13	0.78	> 1.56	1.56		0.78	0.2	> 1.56	0.78	1.56	3.13
CN1C[C@@H]2C[C@H]1CN2c1c(F)cc2c(=O)c(C(=O)O)cn(C3CC3)c2c1F	< 0.05	0.78 (≈ 2.08 µM)	3.12 (≈ 8.31 µM)	0.39 (≈ 1.04 µM)	< 0.05	0.39	< 0.05	< 0.05		0.1 (≈ 0.266 µM)	1.56 (≈ 4.16 µM)	3.12 (≈ 8.31 µM)
CN1C[C@@H]2C[C@H]1CN2c1c(F)cc2c(=O)c(C(=O)O)cn(-c3ccc(F)cc3F)c2c1F	0.1 (≈ 0.224 µM)	1.56 (≈ 3.49 µM)	1.56 (≈ 3.49 µM)	> 1.56	0.2 (≈ 0.447 µM)	0.78	0.1 (≈ 0.224 µM)	0.02 (≈ 0.0447 µM)	0.39 (≈ 0.872 µM)	0.2 (≈ 0.447 µM)	> 3.13	0.39 (≈ 0.872 µM)
CN1C2CC[C@@H]1CCN(c1cc3c(cc1F)c(=O)c(C(=O)O)cn3CCF)C2	0.39 (≈ 0.996 µM)	> 3.13	> 3.13	1.56 (≈ 3.99 µM)	1.56 (≈ 3.99 µM)	3.12	1.56 (≈ 3.99 µM)	0.39 (≈ 0.996 µM)	> 1.56	0.78 (≈ 1.99 µM)	> 3.13	1.56 (≈ 3.99 µM)
CN1[C@@H]2CC[C@H]1CN(c1c(F)cc3c(=O)c(C(=O)O)cn(C4CC4)c3c1Cl)C2	0.2 (≈ 0.493 µM)	3.13 (≈ 7.71 µM)	0.78 (≈ 1.92 µM)	> 1.56	0.39 (≈ 0.961 µM)	1.56	0.2 (≈ 0.493 µM)	0.05 (≈ 0.123 µM)	0.78 (≈ 1.92 µM)	0.39 (≈ 0.961 µM)	> 3.13	0.78 (≈ 1.92 µM)
CNn1cc(C(=O)O)c(=O)c2cc(F)c(N3CCN4CCC3CC4)cc21	< 0.05	6.25 (≈ 17.3 µM)	> 25	12.5 (≈ 34.7 µM)	0.39 (≈ 1.08 µM)	1.56	0.1 (≈ 0.277 µM)	0.1 (≈ 0.277 µM)	1.56 (≈ 4.33 µM)	1.56 (≈ 4.33 µM)	3.13 (≈ 8.69 µM)	0.78 (≈ 2.16 µM)
O=C(O)c1cn(-c2ccc(F)cc2)c2c(F)c(N3C[C@@H]4C[C@H]3CN4)c(F)cc2c1=O	0.1 (≈ 0.241 µM)	> 3.13	> 3.13	> 1.56	0.1 (≈ 0.241 µM)	0.78	0.1 (≈ 0.241 µM)	0.1 (≈ 0.241 µM)	0.2 (≈ 0.481 µM)	0.78 (≈ 1.88 µM)	0.78 (≈ 1.88 µM)	0.2 (≈ 0.481 µM)
CN1[C@@H]2CC[C@H]1CN(c1c(F)cc3c(=O)c(C(=O)O)cn(CCF)c3c1F)C2	0.39 (≈ 0.986 µM)	> 3.13	> 3.13	6.25 (≈ 15.8 µM)	0.78 (≈ 1.97 µM)	0.39	0.78 (≈ 1.97 µM)	0.39 (≈ 0.986 µM)	1.56 (≈ 3.95 µM)	1.56 (≈ 3.95 µM)	> 3.13	0.78 (≈ 1.97 µM)
CCn1cc(C(=O)O)c(=O)c2cc(F)c(N3CC[C@H]4CCC(C3)N4C)c(F)c21	0.78 (≈ 1.99 µM)	> 3.13	> 3.13	1.56 (≈ 3.99 µM)	0.39 (≈ 0.996 µM)	3.12	0.78 (≈ 1.99 µM)	0.2 (≈ 0.511 µM)	1.56 (≈ 3.99 µM)	0.78 (≈ 1.99 µM)	> 3.13	3.13 (≈ 8 µM)
CN1C2CC[C@@H]1CCN(c1cc3c(cc1F)c(=O)c(C(=O)O)cn3C)C2				> 25	6.25 (≈ 17.4 µM)	6.25	6.25 (≈ 17.4 µM)	6.25 (≈ 17.4 µM)	6.25 (≈ 17.4 µM)	1.56 (≈ 4.34 µM)		
CN1C[C@@H]2C[C@H]1CN2c1nc2c(cc1F)c(=O)c(C(=O)O)cn2-c1ccc(F)cc1	0.1 (≈ 0.242 µM)	> 3.13	3.13 (≈ 7.59 µM)	> 1.56	0.2 (≈ 0.485 µM)	1.56	0.05 (≈ 0.121 µM)	0.02 (≈ 0.0485 µM)	0.2 (≈ 0.485 µM)	0.2 (≈ 0.485 µM)	3.13 (≈ 7.59 µM)	0.39 (≈ 0.946 µM)
CN1[C@@H]2CC[C@H]1CN(c1cc3c(cc1F)c(=O)c(C(=O)O)cn3C)C2	0.78 (≈ 2.26 µM)	3.13 (≈ 9.06 µM)	12.5 (≈ 36.2 µM)	> 25	3.13 (≈ 9.06 µM)	3.12	0.2 (≈ 0.579 µM)	0.78 (≈ 2.26 µM)	3.13 (≈ 9.06 µM)	0.2 (≈ 0.579 µM)	0.78 (≈ 2.26 µM)	1.56 (≈ 4.52 µM)
CN1C[C@@H]2C[C@H]1CN2c1cc2c(cc1F)c(=O)c(C(=O)O)cn2-c1ccc(F)cc1F	0.005 (≈ 0.0116 µM)	0.78 (≈ 1.82 µM)	0.78 (≈ 1.82 µM)	1.56 (≈ 3.63 µM)	0.1 (≈ 0.233 µM)	0.78	0.05 (≈ 0.116 µM)	0.01 (≈ 0.0233 µM)	0.2 (≈ 0.466 µM)	0.1 (≈ 0.233 µM)	> 3.13	0.2 (≈ 0.466 µM)
O=C(O)c1cn(C2CC2)c2c(F)c(N3CCN4CCC3CC4)c(F)cc2c1=O	0.01 (≈ 0.0257 µM)	0.39 (≈ 1 µM)	0.1 (≈ 0.257 µM)	0.39 (≈ 1 µM)	0.01 (≈ 0.0257 µM)	0.39	0.01 (≈ 0.0257 µM)	0.002 (≈ 0.00514 µM)	0.01 (≈ 0.0257 µM)	0.05 (≈ 0.128 µM)	0.78 (≈ 2 µM)	0.1 (≈ 0.257 µM)
CCn1cc(C(=O)O)c(=O)c2cc(F)c(N3C[C@H]4CCC[C@@H](C3)N4C)cc21	0.2 (≈ 0.536 µM)	6.25 (≈ 16.7 µM)	1.56 (≈ 4.18 µM)	6.25 (≈ 16.7 µM)	1.56 (≈ 4.18 µM)	3.12	0.1 (≈ 0.268 µM)	0.78 (≈ 2.09 µM)	1.56 (≈ 4.18 µM)	0.1 (≈ 0.268 µM)	6.25 (≈ 16.7 µM)	0.39 (≈ 1.04 µM)
CN1C[C@@H]2C[C@H]1CN2c1c(F)cc2c(=O)c(C(=O)O)cn(-c3ccc(F)cc3)c2c1F	0.05 (≈ 0.116 µM)	> 3.13	3.13 (≈ 7.29 µM)	> 1.56	0.2 (≈ 0.466 µM)	0.39	0.2 (≈ 0.466 µM)	0.02 (≈ 0.0466 µM)	0.39 (≈ 0.908 µM)	0.39 (≈ 0.908 µM)	1.56 (≈ 3.63 µM)	0.39 (≈ 0.908 µM)
